Measurements reported in publication PMC7825275 (Cancer chemotherapy and pharmacology, 2019).

Tested on: patients with advanced solid tumors
Test: Toxicity by grade
Type: in vivo, human
Conditions: first cycle including veliparib with carboplatin and paclitaxel, n=73
Summary of the method: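 Adverse events were tabulated descriptively as maximum grade in three groups: the chemotherapy-only lead-in cycle, the first veliparib-containing cycle, and all cycles. CBC and serum chemistry including liver function tests were drawn weekly during cycles 1–2, then at the start of every cycle. Veliparib was oral, twice daily on days 1–7; carboplatin/paclitaxel were IV every 21 days.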

C[C@]1(c2nc3c(C(N)=O)cccc3[nH]2)CCCN1 [veliparib]
3 (4) number of patients (%): Allergic reaction, Any Grade | Creatinine increased, Any Grade | Creatinine increased, Grade 1 | Dizziness, Any Grade | Dizziness, Grade 1 | Dyspepsia, Any Grade | Dyspnea, Any Grade | Edema limbs, Any Grade | Edema limbs, Grade 1 | Fever, Any Grade
67 (92) number of patients (%): Any adverse event, Any Grade
2 (3) number of patients (%): Alanine aminotransferase increased, Any Grade | Alanine aminotransferase increased, Grade 1 | Alkaline phosphatase increased, Any Grade | Allergic reaction, Grade 1 | Anemia, Grade 3 | Aspartate aminotransferase increased, Any Grade | Aspartate aminotransferase increased, Grade 1 | Constipation, Grade 2 | Cough, Any Grade | Cough, Grade 1 | Dry mouth, Any Grade | Dry mouth, Grade 1 | Dysgeusia, Any Grade | Dysgeusia, Grade 1 | Dyspepsia, Grade 1 | Dysphagia, Any Grade | Dysphagia, Grade 1 | Dyspnea, Grade 1 | Febrile neutropenia, Grade 4 | Fever, Grade 1
24 (33) number of patients (%): Anemia, Any Grade
0 number of patients (%): Alanine aminotransferase increased, Grade 2 | Alanine aminotransferase increased, Grade 3 | Alanine aminotransferase increased, Grade 4 | Alkaline phosphatase increased, Grade 3 | Alkaline phosphatase increased, Grade 4 | Allergic reaction, Grade 2 | Allergic reaction, Grade 3 | Alopecia, Grade 3 | Alopecia, Grade 4 | Anemia, Grade 4 | Anorexia, Grade 2 | Anorexia, Grade 3 | Anorexia, Grade 4 | Anxiety, Grade 2 | Anxiety, Grade 3 | Anxiety, Grade 4 | Arthralgia, Grade 3 | Arthralgia, Grade 4 | Aspartate aminotransferase increased, Grade 2 | Aspartate aminotransferase increased, Grade 3 | Aspartate aminotransferase increased, Grade 4 | Blood bilirubin increased, Grade 2 | Blood bilirubin increased, Grade 3 | Blood bilirubin increased, Grade 4 | Bone pain, Grade 2 | Bone pain, Grade 3 | Bone pain, Grade 4 | Chills, Grade 2 | Chills, Grade 3 | Chills, Grade 4 | Constipation, Grade 3 | Constipation, Grade 4 | Cough, Grade 2 | Cough, Grade 3 | Cough, Grade 4 | Creatinine increased, Grade 2 | Creatinine increased, Grade 3 | Creatinine increased, Grade 4 | Cytokine release syndrome, Grade 1 | Cytokine release syndrome, Grade 3 | Cytokine release syndrome, Grade 4 | Dehydration, Grade 1 | Dehydration, Grade 3 | Dehydration, Grade 4 | Diarrhea, Grade 2 | Diarrhea, Grade 3 | Diarrhea, Grade 4 | Dizziness, Grade 2 | Dizziness, Grade 3 | Dizziness, Grade 4 | Dry mouth, Grade 2 | Dry mouth, Grade 3 | Dry mouth, Grade 4 | Dysesthesia, Grade 2 | Dysesthesia, Grade 3 | Dysesthesia, Grade 4 | Dysgeusia, Grade 2 | Dysgeusia, Grade 3 | Dysgeusia, Grade 4 | Dyspepsia, Grade 3 | Dyspepsia, Grade 4 | Dysphagia, Grade 2 | Dysphagia, Grade 3 | Dysphagia, Grade 4 | Dyspnea, Grade 3 | Dyspnea, Grade 4 | Edema limbs, Grade 2 | Edema limbs, Grade 3 | Edema limbs, Grade 4 | Erythema multiforme, Grade 1 | Erythema multiforme, Grade 3 | Erythema multiforme, Grade 4 | Esophagitis, Grade 2 | Esophagitis, Grade 3 | Esophagitis, Grade 4 | Fatigue, Grade 4 | Febrile neutropenia, Grade 1 | Febrile neutropenia, Grade 2 | Fever, Grade 2
18 (24) number of patients (%): Fatigue, Grade 1
57 (78) number of patients (%): Any adverse event, Grade 1
17 (23) number of patients (%): Alopecia, Any Grade
6 (8) number of patients (%): Arthralgia, Any Grade | Constipation, Any Grade
26 (36) number of patients (%): Any adverse event, Grade 4
34 (47) number of patients (%): Any adverse event, Grade 3
13 (18) number of patients (%): Alopecia, Grade 1
18 (25) number of patients (%): Anemia, Grade 2
27 (37) number of patients (%): Fatigue, Any Grade
3(4) number of patients (%): Febrile neutropenia, Grade 3
1 (1) number of patients (%): Alkaline phosphatase increased, Grade 1 | Alkaline phosphatase increased, Grade 2 | Allergic reaction, Grade 4 | Anxiety, Any Grade | Anxiety, Grade 1 | Arthralgia, Grade 2 | Blood bilirubin increased, Any Grade | Blood bilirubin increased, Grade 1 | Bone pain, Any Grade | Bone pain, Grade 1 | Chills, Any Grade | Chills, Grade 1 | Cytokine release syndrome, Any Grade | Cytokine release syndrome, Grade 2 | Dehydration, Any Grade | Dehydration, Grade 2 | Dysesthesia, Any Grade | Dysesthesia, Grade 1 | Dyspepsia, Grade 2 | Dyspnea, Grade 2 | Erythema multiforme, Any Grade | Erythema multiforme, Grade 2 | Esophagitis, Any Grade | Esophagitis, Grade 1 | Fever, Grade 3
5 (7) number of patients (%): Arthralgia, Grade 1 | Diarrhea, Any Grade | Diarrhea, Grade 1 | Fatigue, Grade 2 | Febrile neutropenia, Any Grade
46 (63) number of patients (%): Any adverse event, Grade 2
4 (5) number of patients (%): Alopecia, Grade 2 | Anemia, Grade 1 | Anorexia, Any Grade | Anorexia, Grade 1 | Constipation, Grade 1 | Fatigue, Grade 3
